Test results taken from ChEMBL document CHEMBL5338825, “Structure-Based Discovery of Inhibitors of the SARS-CoV-2 Nsp14 N7-Methyltransferase” (J Med Chem, 2023).
Activity calls are given as the source filed them. No cut-off for these calls is given here.

Key:
[1] = molecular target: Replicase polyprotein 1ab (Severe acute respiratory syndrome coronavirus 2, UniProt P0DTD1); test: Inhibition of N-terminal 6His/SUMO-tagged SARS-CoV-2 NSP14 expressed in Escherichia coli Rosetta 2 (DE3) PlysS cells using 5'GpppACCCCCCCCC-Biotin 3' and 3H-SAM as substrates incubated for 30 mins by TopCount scintillation proximity assay
[2] = molecular target: Histone-lysine N-methyltransferase EHMT2 (Homo sapiens, UniProt Q96KQ7); test: Inhibition of human G9a using biotin-tagged Histone H3 and 3H-SAM as substrate incubated for 1 hrs by TopCount scintillation proximity assay
Summary of the method: (§1)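 Radiometric concentration–response for IC50, run on panel methyltransferases showing more than 50% inhibition at a 10 μM screen. Triplicate.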

Homo sapiens [3] = organism: Homo sapiens; test: Inhibition of MDH (unknown origin) using oxaloacetic acid as substrate at 3.8 uM preincubated with compound for 5 mins followed by substrate addition and measured after 1.5 min in the presence of NADH by absorbance based plate reader analysis; conditions: time 6.5 min
Summary of the method: (§2)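 MDH assay at room temperature in 50 mM KPi, pH 7.0, with 1% v/v DMSO final. Compound preincubated 5 min with 2 nM enzyme. Reaction started with 200 μM NADH plus 200 μM oxaloacetic acid, and absorbance followed at 340 nm for 1 min 30 s. Initial rate divided by the DMSO control rate. Single top concentration in triplicate; eight-point half-log curves in triplicate where inhibition exceeded 40%.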

[4] = molecular target: Replicase polyprotein 1ab (Severe acute respiratory syndrome coronavirus 2) (UniProt P0DTD1); test: Inhibition of N-terminal 6His/SUMO-tagged SARS-CoV-2 NSP14 expressed in Escherichia coli Rosetta 2 (DE3) PlysS cells using 5'GpppACCCCCCCCC-Biotin 3' and 3H-SAM as substrates at 100 uM incubated for 30 mins by TopCount scintillation proximity assay relative to control
Homo sapiens [5] = organism: Homo sapiens; test: Inhibition of MDH (unknown origin) using oxaloacetic acid as substrate at 3.8 uM preincubated with compound for 5 mins followed by substrate addition and measured after 1.5 min in the presence of NADH and 0.01% Triton-X 100 by absorbance based plate reader analysis; conditions: time 6.5 min
Summary of the method: (§3)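 Detergent-reversal MDH assay: 50 mM KPi, pH 7.0, with 1% v/v DMSO and 0.01% v/v Triton X-100. Enzyme at 2 nM preincubated 5 min with compound, then started with 200 μM NADH plus 200 μM oxaloacetate. A340 read for 1 min 30 s, rate normalised to DMSO control. Eight-point half-log curves in triplicate.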

Bacteria [6] = test: Inhibition of beta-lactamase AmpC (unknown origin) at 3.8 uM pre-incubated with compound for 5 mins followed by substrate addition and measured after 1.5 mins by absorbance based plate reader analysis; conditions: time 6.5 min
Summary of the method: (§4)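 AmpC at 2 nM preincubated 5 min with compound at room temperature in 50 mM KPi, pH 7.0, with 1% v/v DMSO. Started with 50 μM CENTA (read at 405 nm) or 50 μM nitrocefin (read at 490 nm), monitored 1 min 30 s. Initial rate taken as % of DMSO control. Top concentration in triplicate; eight-point half-log curves in triplicate where inhibition exceeded 40%.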

[7] = molecular target: Histone-lysine N-methyltransferase EHMT1 (Homo sapiens, UniProt Q9H9B1); test: Inhibition of human GLP using biotin-tagged Histone H3 and 3H-SAM as substrate incubated for 1 hrs by TopCount scintillation proximity assay; summary of the method: as §1
[8] = molecular target: Replicase polyprotein 1ab (Severe acute respiratory syndrome coronavirus 2) (UniProt P0DTD1); test: Reversible covalent inhibition of N-terminal 6His/SUMO-tagged SARS-CoV-2 NSP14 expressed in Escherichia coli Rosetta 2 (DE3) PlysS cells using 5'GpppACCCCCCCCC-Biotin 3' and 3H-SAM as substrates at 10 fold IC50 concentration incubated for 60 mins by rapid dilution method
Summary of the method: (§5)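 Jump dilution: Nsp14 at 100-fold its assay concentration (assay level 1.5 nM) preincubated with compound for 1 h at room temperature. Then diluted 100-fold into assay buffer containing RNA substrate and SAM, and recovery of methyltransferase activity monitored.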

[9] = molecular target: Replicase polyprotein 1ab (Severe acute respiratory syndrome coronavirus 2) (UniProt P0DTD1); test: Reversible binding affinity to Cys387 of N-terminal 6His/SUMO-tagged SARS-CoV-2 NSP14 expressed in Escherichia coli Rosetta 2 (DE3) PlysS cells using 5'GpppACCCCCCCCC-Biotin 3' and 3H-SAM as substrates incubated for 2 hrs by mass spectrometry analysis
Summary of the method: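 Nsp14 incubated with 20-fold molar excess of compound for 2 h at 20 °C, then taken into 0.1% formic acid. Separated by HPLC on a 5–95% acetonitrile/water gradient and analysed by ESI time-of-flight MS for protein mass shift.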

[10] = Aggregation property of the compound in KPi buffer at pH 7.0 assessed as formation of colloid-like particles at 3.8 uM by dynamic light scattering analysis; format: physicochemical; conditions: pH 7, 3.8 µM
Summary of the method: (§6)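 Compounds diluted as 8-point half-log series in filtered 50 mM KPi, pH 7.0, with 1% v/v DMSO final. Particles detected by dynamic light scattering, triplicate at each concentration. CAC taken as the intersection of separate nonlinear fits to aggregating (>10^6 scattering intensity) and non-aggregating data.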

Bacteria [11] = test: Inhibition of beta-lactamase AmpC (unknown origin) at 3.8 uM pre-incubated with compound for 5 mins followed by substrate addition and measured after 1.5 mins in the presence of 0.01% Triton-X 100 by absorbance based plate reader analysis
Summary of the method: (§7)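 AmpC detergent-reversal assay: 50 mM KPi, pH 7.0, with 1% v/v DMSO and 0.01% v/v Triton X-100. Enzyme at 2 nM preincubated 5 min with compound, then 50 μM CENTA (405 nm) or nitrocefin (490 nm) added. Absorbance followed for 1 min 30 s and rate normalised to DMSO. Eight-point half-log curves in triplicate.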

Bacteria [12] = test: Inhibition of beta-lactamase AmpC (unknown origin) pre-incubated with compound for 5 mins followed by substrate addition and measured after 1.5 mins by absorbance based plate reader analysis; conditions: time 6.5 min; summary of the method: as §4
[13] = molecular target: Protein arginine N-methyltransferase 9 (Homo sapiens, UniProt Q6P2P2); test: Inhibition of human PRMT9 using biotin-tagged SAP145 and 3H-SAM as substrate incubated for 1 hrs by TopCount scintillation proximity assay; summary of the method: as §1
[14] = molecular target: T1, Protein arginine N-methyltransferase 3 (Homo sapiens, UniProt O60678); test: Inhibition of human PRMT3 using biotin-tagged Histone H4 and 3H-SAM as substrate at 6 uM incubated for 1 hrs by TopCount scintillation proximity assay relative to control
Target sequence in this assay (O60678 2-531 limits assumed): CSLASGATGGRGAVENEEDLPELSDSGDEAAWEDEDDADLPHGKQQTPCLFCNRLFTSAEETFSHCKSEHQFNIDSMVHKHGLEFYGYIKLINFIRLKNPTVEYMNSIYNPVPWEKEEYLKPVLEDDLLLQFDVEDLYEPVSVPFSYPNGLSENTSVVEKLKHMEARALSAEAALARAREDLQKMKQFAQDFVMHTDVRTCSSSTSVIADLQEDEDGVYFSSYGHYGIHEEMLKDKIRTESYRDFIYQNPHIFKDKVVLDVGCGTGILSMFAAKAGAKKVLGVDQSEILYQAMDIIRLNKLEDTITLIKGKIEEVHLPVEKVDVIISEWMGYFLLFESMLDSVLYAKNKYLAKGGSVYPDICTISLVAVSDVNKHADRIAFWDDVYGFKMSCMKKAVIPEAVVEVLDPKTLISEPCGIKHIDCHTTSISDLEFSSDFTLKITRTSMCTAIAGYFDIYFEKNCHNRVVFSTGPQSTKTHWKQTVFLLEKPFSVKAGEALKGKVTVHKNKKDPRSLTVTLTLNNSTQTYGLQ

[15] = molecular target: T1, Protein arginine N-methyltransferase 3; test: Inhibition of human PRMT3 using biotin-tagged Histone H4 and 3H-SAM as substrate incubated for 1 hrs by TopCount scintillation proximity assay; summary of the method: as §1
[16] = molecular target: T2, Histone-lysine N-methyltransferase 2A (Homo sapiens, UniProt Q03164); test: Inhibition of human MLL1 using biotin-tagged Histone H3 and 3H-SAM as substrate at 6 uM incubated for 1 hrs by TopCount scintillation proximity assay relative to control
Bacteria [17] = test: Inhibition of beta-lactamase AmpC (unknown origin) pre-incubated with compound for 5 mins followed by substrate addition and measured after 1.5 mins in the presence of 0.01% Triton-X 100 by absorbance based plate reader analysis; conditions: time 6.5 min; summary of the method: as §7
[18] = Aggregation property of the compound in KPi buffer at pH 7.0 assessed as formation of colloid-like particles by dynamic light scattering analysis; format: physicochemical; summary of the method: as §6
Homo sapiens [19] = organism: Homo sapiens; test: Inhibition of MDH (unknown origin) using oxaloacetic acid as substrate preincubated with compound for 5 mins followed by substrate addition and measured after 1.5 min in the presence of NADH and 0.01% Triton-X 100 by absorbance based plate reader analysis; conditions: time 6.5 min; summary of the method: as §3
[20] = molecular target: RNA 5'-monophosphate methyltransferase (Homo sapiens) (UniProt Q7Z5W3); test: Inhibition of human BCDIN3D using biotin-tagged microRNA-145 and 3H-SAM as substrate at 6 uM incubated for 1 hrs by TopCount scintillation proximity assay relative to control
[21] = molecular target: Replicase polyprotein 1ab (Severe acute respiratory syndrome coronavirus 2) (UniProt P0DTD1); test: Competitive inhibition of N-terminal 6His/SUMO-tagged SARS-CoV-2 NSP14 expressed in Escherichia coli Rosetta 2 (DE3) PlysS cells using 5'GpppACCCCCCCCC-Biotin 3' and 3H-SAM as substrates at increasing concentration incubated for 30 mins by TopCount scintillation proximity assay
Summary of the method: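 Competition pattern read from IC50 shifts. […] Separately, SAM fixed at 1.25 μM (5× Km) with RNA varied up to 0.5 μM (10× Km). A linear rise of IC50 with substrate concentration was taken as competitive inhibition.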

[22] = molecular target: Histone-lysine N-methyltransferase EHMT1 (Homo sapiens) (UniProt Q9H9B1); test: Inhibition of human GLP using biotin-tagged Histone H3 and 3H-SAM as substrate at 6 uM incubated for 1 hrs by TopCount scintillation proximity assay relative to control
[23] = molecular target: Protein arginine N-methyltransferase 9 (Homo sapiens) (UniProt Q6P2P2); test: Inhibition of human PRMT9 using biotin-tagged SAP145 and 3H-SAM as substrate at 6 uM incubated for 1 hrs by TopCount scintillation proximity assay relative to control
[24] = molecular target: T3, Protein arginine N-methyltransferase 1 (Homo sapiens, UniProt Q99873); test: Inhibition of human PRMT1 using biotin-tagged Histone H4 and 3H-SAM as substrate incubated for 1 hrs by TopCount scintillation proximity assay; summary of the method: as §1
[25] = molecular target: T3, Protein arginine N-methyltransferase 1; test: Inhibition of human PRMT1 using biotin-tagged Histone H4 and 3H-SAM as substrate at 6 uM incubated for 1 hrs by TopCount scintillation proximity assay relative to control
[26] = molecular target: Histone-lysine N-methyltransferase SMYD3 (Homo sapiens, UniProt Q9H7B4); test: Inhibition of human SMYD3 using biotin-tagged MAP3K2 and 3H-SAM as substrate incubated for 1 hrs by TopCount scintillation proximity assay
Summary of the method: (§8)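 Radiometric human methyltransferase assay. Enzymes showing >50% inhibition at a 10 μM single-point screen went on to concentration–response in triplicate to derive IC50.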

[27] = molecular target: T2, Histone-lysine N-methyltransferase 2A; test: Inhibition of human MLL1 using biotin-tagged Histone H3 and 3H-SAM as substrate incubated for 1 hrs by TopCount scintillation proximity assay; summary of the method: as §1
[28] = molecular target: Histone-lysine N-methyltransferase SUV39H1 (Homo sapiens) (UniProt O43463); test: Inhibition of human SUV39H1 using Biotin-tagged histone H3 and 3H-SAM as substrate at 6 uM incubated for 1 hrs by TopCount scintillation proximity assay relative to control
[29] = molecular target: Histone-lysine N-methyltransferase SMYD3 (Homo sapiens) (UniProt Q9H7B4); test: Inhibition of human SMYD3 using biotin-tagged MAP3K2 and 3H-SAM as substrate at 6 uM incubated for 1 hrs by TopCount scintillation proximity assay relative to control
[30] = molecular target: Replicase polyprotein 1ab (Severe acute respiratory syndrome coronavirus 2) (UniProt P0DTD1); test: Non-covalent inhibition of N-terminal 6His/SUMO-tagged SARS-CoV-2 NSP14 expressed in Escherichia coli Rosetta 2 (DE3) PlysS cells using 5'GpppACCCCCCCCC-Biotin 3' and 3H-SAM as substrates at 10 fold IC50 concentration incubated for 60 mins by rapid dilution method; summary of the method: as §5
[31] = molecular target: T4, Histone-lysine N-methyltransferase, H3 lysine-79 specific (Homo sapiens, UniProt Q8TEK3); test: Inhibition of human DOT1L using chicken nucleosome and 3H-SAM as substrate incubated for 1 hrs by TopCount scintillation proximity assay; summary of the method: as §1
[32] = molecular target: Histone-lysine N-methyltransferase SUV39H1 (Homo sapiens, UniProt O43463); test: Inhibition of human SUV39H1 using Biotin-tagged histone H3 and 3H-SAM as substrate incubated for 1 hrs by TopCount scintillation proximity assay; summary of the method: as §8
[33] = molecular target: T4, Histone-lysine N-methyltransferase, H3 lysine-79 specific; test: Inhibition of human DOT1L using chicken nucleosome and 3H-SAM as substrate at 6 uM incubated for 1 hrs by TopCount scintillation proximity assay relative to control
Homo sapiens [34] = organism: Homo sapiens; test: Inhibition of MDH (unknown origin) using oxaloacetic acid as substrate preincubated with compound for 5 mins followed by substrate addition and measured after 1.5 min in the presence of NADH by absorbance based plate reader analysis; conditions: time 6.5 min; summary of the method: as §2
[35] = molecular target: RNA 5'-monophosphate methyltransferase (Homo sapiens, UniProt Q7Z5W3); test: Inhibition of human BCDIN3D using biotin-tagged microRNA-145 and 3H-SAM as substrate incubated for 1 hrs by TopCount scintillation proximity assay; summary of the method: as §1
Chain of RNA 5'-monophosphate methyltransferase (Q7Z5W3 whole entry): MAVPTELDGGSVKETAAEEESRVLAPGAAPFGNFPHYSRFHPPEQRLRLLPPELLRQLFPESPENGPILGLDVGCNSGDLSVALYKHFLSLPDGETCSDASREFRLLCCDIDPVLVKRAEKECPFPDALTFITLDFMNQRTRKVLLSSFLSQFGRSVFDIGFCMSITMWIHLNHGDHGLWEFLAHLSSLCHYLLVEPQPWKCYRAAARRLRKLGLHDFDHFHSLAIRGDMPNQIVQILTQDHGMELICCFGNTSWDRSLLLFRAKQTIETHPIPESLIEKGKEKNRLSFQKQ

T2 sequence (Q03164 1-2718 limits assumed): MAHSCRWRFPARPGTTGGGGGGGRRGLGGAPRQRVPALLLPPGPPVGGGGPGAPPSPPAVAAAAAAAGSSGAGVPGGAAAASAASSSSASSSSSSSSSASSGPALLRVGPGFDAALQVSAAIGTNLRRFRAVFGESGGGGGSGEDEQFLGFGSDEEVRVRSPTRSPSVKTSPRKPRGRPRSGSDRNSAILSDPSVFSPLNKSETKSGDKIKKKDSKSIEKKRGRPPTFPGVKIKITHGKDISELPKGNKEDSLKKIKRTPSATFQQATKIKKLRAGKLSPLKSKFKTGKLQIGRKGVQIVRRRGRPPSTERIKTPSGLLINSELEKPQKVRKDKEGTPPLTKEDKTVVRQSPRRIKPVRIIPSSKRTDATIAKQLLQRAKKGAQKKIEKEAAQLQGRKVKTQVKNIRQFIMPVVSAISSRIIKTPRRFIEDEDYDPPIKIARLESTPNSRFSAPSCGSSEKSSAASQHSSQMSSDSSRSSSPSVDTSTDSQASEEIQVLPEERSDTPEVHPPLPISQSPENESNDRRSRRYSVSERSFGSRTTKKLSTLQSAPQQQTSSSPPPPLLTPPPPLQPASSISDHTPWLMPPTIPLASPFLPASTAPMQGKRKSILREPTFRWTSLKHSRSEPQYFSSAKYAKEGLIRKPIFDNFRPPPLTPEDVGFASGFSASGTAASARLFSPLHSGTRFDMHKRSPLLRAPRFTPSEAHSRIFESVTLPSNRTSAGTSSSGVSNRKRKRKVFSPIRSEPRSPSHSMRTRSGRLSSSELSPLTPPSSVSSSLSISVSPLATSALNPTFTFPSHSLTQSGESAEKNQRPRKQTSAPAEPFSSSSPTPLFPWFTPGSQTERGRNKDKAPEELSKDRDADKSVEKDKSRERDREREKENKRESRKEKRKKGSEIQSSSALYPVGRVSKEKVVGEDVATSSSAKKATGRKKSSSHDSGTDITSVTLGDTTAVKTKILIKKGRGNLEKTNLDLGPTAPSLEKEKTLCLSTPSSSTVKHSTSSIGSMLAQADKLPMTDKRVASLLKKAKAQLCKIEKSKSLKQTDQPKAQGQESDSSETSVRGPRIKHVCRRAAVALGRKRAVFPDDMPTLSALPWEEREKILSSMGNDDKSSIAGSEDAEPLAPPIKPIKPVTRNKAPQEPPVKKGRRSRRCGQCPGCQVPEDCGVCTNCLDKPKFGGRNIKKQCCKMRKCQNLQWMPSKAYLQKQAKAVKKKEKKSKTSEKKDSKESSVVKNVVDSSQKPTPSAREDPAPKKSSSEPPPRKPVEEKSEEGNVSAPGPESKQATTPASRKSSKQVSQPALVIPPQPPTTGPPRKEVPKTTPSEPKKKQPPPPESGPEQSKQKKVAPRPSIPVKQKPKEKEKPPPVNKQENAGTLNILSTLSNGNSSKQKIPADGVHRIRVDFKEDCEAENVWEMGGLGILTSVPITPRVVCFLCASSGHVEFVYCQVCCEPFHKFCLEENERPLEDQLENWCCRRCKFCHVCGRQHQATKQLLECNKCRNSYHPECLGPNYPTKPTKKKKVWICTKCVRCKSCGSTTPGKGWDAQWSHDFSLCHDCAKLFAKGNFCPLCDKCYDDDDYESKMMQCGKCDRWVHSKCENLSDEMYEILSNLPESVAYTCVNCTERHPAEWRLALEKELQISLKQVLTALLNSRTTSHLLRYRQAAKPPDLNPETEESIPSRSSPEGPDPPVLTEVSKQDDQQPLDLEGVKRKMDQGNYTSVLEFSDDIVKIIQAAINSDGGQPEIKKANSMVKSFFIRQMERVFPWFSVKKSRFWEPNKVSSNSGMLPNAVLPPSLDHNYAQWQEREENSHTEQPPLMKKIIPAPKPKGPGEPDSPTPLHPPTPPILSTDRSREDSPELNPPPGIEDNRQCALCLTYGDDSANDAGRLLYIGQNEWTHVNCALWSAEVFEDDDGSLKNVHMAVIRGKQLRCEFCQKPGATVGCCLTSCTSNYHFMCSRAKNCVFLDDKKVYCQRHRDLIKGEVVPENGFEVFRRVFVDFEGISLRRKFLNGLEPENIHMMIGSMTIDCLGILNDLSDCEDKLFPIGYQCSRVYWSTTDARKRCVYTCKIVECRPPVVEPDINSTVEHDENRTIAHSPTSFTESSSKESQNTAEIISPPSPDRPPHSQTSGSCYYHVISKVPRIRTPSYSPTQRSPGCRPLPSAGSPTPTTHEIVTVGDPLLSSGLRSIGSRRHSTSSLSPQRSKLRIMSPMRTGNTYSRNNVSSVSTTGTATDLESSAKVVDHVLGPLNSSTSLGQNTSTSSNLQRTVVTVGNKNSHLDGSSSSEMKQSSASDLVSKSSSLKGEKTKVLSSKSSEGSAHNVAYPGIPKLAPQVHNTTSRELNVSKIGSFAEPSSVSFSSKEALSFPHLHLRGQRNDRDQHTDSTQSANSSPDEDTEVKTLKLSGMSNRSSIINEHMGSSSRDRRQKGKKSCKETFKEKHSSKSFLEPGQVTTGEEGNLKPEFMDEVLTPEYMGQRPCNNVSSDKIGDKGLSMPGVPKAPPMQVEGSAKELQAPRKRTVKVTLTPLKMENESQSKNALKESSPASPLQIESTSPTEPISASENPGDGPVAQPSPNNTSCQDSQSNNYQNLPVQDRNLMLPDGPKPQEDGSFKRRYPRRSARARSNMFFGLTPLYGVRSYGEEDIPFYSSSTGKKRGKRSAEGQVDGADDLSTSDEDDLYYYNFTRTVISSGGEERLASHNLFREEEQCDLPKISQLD
T2 sequence (Q03164 2719-3969 limits assumed): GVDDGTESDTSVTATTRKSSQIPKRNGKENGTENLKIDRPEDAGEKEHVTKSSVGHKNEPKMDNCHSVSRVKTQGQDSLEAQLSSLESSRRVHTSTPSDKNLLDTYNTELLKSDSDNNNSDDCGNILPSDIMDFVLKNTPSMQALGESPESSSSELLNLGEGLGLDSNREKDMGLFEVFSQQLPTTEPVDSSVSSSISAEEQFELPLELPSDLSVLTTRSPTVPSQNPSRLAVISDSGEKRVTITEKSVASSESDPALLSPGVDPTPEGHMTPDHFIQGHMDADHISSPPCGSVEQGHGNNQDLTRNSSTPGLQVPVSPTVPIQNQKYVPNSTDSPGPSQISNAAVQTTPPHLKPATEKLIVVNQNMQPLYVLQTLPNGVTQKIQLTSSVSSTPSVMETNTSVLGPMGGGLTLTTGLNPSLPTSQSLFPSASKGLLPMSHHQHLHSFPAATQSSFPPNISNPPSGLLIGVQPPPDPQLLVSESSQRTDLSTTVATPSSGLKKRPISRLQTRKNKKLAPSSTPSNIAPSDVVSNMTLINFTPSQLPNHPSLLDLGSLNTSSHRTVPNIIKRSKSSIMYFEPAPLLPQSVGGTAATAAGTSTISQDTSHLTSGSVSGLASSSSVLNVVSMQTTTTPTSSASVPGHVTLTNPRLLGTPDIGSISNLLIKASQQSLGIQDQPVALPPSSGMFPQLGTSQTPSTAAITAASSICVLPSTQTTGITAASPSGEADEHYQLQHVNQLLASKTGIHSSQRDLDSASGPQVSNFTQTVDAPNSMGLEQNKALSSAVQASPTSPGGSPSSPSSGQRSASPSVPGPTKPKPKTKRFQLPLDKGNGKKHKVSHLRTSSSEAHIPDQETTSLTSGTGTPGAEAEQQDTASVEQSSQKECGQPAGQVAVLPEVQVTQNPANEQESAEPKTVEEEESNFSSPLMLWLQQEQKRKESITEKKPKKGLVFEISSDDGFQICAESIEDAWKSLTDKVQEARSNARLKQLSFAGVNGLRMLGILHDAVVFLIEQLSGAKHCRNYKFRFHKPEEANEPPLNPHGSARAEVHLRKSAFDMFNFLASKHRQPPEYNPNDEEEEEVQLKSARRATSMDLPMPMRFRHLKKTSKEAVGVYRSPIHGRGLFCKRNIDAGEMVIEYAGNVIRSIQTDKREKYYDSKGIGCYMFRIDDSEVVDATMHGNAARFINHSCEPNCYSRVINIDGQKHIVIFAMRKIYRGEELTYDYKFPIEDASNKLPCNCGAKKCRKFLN
Chain of RNA 5'-monophosphate methyltransferase (Homo sapiens) (Q7Z5W3 whole entry): as the sequence (Q7Z5W3 whole entry) above

N#Cc1ccc(NC(=O)c2cc(C=O)n3c2CCCC3)c2cc(O)ccc12
IC50 [1]: 8 µM
IC50 [2]: 30 µM
inhibition (Homo sapiens [3]): Active
inhibition [4]: > 50%
inhibition (Homo sapiens [5]): inactive
inhibition (Bacteria [6]): Active
IC50 [7]: 14 µM
inhibition [8]: Active
Activity [9]: Active
Activity [10]: Active
inhibition (Bacteria [11]): inactive

O=C(COC(=O)c1cc(-c2ccoc2)n[nH]1)Nc1ccc(Br)cc1
inhibition (Bacteria [12]): inactive
IC50 [1]: 2.2 µM
IC50 [13]: 11 µM
inhibition [14]: > 50%
IC50 [15]: 11 µM
inhibition [16]: > 50%
inhibition (Bacteria [17]): inactive
Activity [18]: Active
inhibition (Homo sapiens [19]): inactive
inhibition [20]: > 50%
inhibition [21]: Active
inhibition [22]: > 50%
IC50 [7]: 26 µM
inhibition [23]: > 50%
IC50 [24]: 15 µM
inhibition [25]: > 50%
IC50 [26]: 8 µM
IC50 [27]: 16 µM
inhibition [28]: > 50%
inhibition [29]: > 50%
inhibition [30]: Active
IC50 [31]: 7 µM
IC50 [32]: 4 µM
inhibition [33]: > 50%
inhibition (Homo sapiens [34]): Active
IC50 [35]: 11 µM
